Paper PMC10552104 (ACS Omega, 2023)

Legend:
Type in all cases: cell-based
[1] = tested on: DU145 prostate cancer cell line; test: MTT cytotoxicity assay, DU145; conditions: Homo sapiens, DU-145, 24 h, read-out: IC50 DU145
Outline: (§1)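 IC50 values in μM, reported as mean ± S.D. from the table footnote; the same footnote covers the three cancer lines and the normal CHO–K1 line. The full series of test compounds was screened on each line.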

[2] = tested on: HepG2 hepatocellular carcinoma cells; test: MTT cytotoxicity assay, HepG2; conditions: Homo sapiens, HepG2, 24 h, read-out: IC50 HepG2
Outline: as §1

[3] = tested on: B16 melanoma cancer cell line; test: MTT cytotoxicity assay, B16; conditions: Mus musculus, B16, 24 h, read-out: IC50 B16
Outline: as §1

c1ccc(C(c2c[nH]c3ccccc23)c2c[nH]c3ccccc23)cc1 [1a, 3,3′-(Phenylmethylene)bis(1H-indole)]
IC50 [1]: 5.24 ± 0.67 µM
IC50 [2]: 4.62 ± 0.03 µM
IC50 [3]: 9.88 ± 1.19 µM

COc1ccc2[nH]cc(C(c3ccc(C)cc3)c3c[nH]c4ccc(OC)cc34)c2c1 [1c, 3,3′-(p-Tolylmethylene)bis(5-methoxy-1H-indole)]
IC50 [1]: 2.02 ± 0.74 µM
IC50 [2]: 5.47 ± 0.56 µM
IC50 [3]: 36 ± 1.09 µM

COc1ccc(C(c2c[nH]c3ccc(C#N)cc23)c2c[nH]c3ccc(C#N)cc23)cc1 [1g, 3,3′-((4-Methoxyphenyl)methylene)bis(1H-indole-5-carbonitrile)]
IC50 [1]: 8.13 ± 0.77 µM
IC50 [2]: 6.33 ± 1.8 µM
IC50 [3]: 9.82 ± 0.52 µM

COc1ccc(C(c2c(-c3ccccc3)[nH]c3ccccc23)c2c(-c3ccccc3)[nH]c3ccccc23)cc1OC [1i, 3,3′-((3,4-Dimethoxyphenyl)methylene)bis(2-phenyl-1H-indole)]
IC50 [1]: 10.3 ± 0.87 µM
IC50 [2]: 7.43 ± 1.6 µM
IC50 [3]: 15.9 ± 0.25 µM

O=[N+]([O-])c1ccc(C(c2c[nH]c3ccccc23)c2c[nH]c3ccccc23)cc1 [1k, 3,3′((4-Nitrophenyl)methylene)bis(1H-indole)]
IC50 [1]: 1.09 ± 0.92 µM
IC50 [2]: 5.28 ± 0.24 µM
IC50 [3]: 29.2 ± 2.38 µM

c1ccc2c(C(c3c[nH]c4ccccc34)c3c[nH]c4ccccc34)cccc2c1 [1m, 3,3′-(Naphthalen-1-ylmethylene)bis(1H-indole)]
IC50 [1]: 8.18 ± 0.74 µM
IC50 [2]: 7.54 ± 1.19 µM
IC50 [3]: 9.49 ± 1.97 µM

c1ccc2c(C(c3c[nH]c4ccccc34)c3c[nH]c4ccccc34)c3ccccc3cc2c1 [1n, 3,3′-(Anthracen-9-ylmethylene)bis(1H-indole)]
IC50 [1]: 6.87 ± 1.06 µM
IC50 [2]: 11.9 ± 0.1 µM
IC50 [3]: 13.6 ± 0.92 µM

c1coc(C(c2c[nH]c3ccccc23)c2c[nH]c3ccccc23)c1 [1o, 3,3′-(Furan-2-ylmethylene)bis(1H-indole)]
IC50 [1]: 60.8 ± 1.24 µM
IC50 [2]: 5.87 ± 0.3 µM
IC50 [3]: 16.1 ± 0.79 µM

Brc1ccc2[nH]cc(C(c3ccco3)c3c[nH]c4ccc(Br)cc34)c2c1 [1p, 3,3′-(Furan-2-ylmethylene)bis(5-bromo-1H-indole)]
IC50 [1]: 19.4 ± 0.88 µM
IC50 [2]: 11.4 ± 1.37 µM
IC50 [3]: 19.7 ± 0.87 µM

c1ccc(-c2[nH]c3ccccc3c2C(c2ccco2)c2c(-c3ccccc3)[nH]c3ccccc23)cc1 [1q, 3,3′-(Furan-2-ylmethylene)bis(2-phenyl-1H-indole)]
IC50 [1]: 39.5 ± 1.02 µM
IC50 [2]: 5 ± 0.01 µM
IC50 [3]: 23.5 ± 7 µM

Cc1[nH]c2ccccc2c1C(c1cccs1)c1c(C)[nH]c2ccccc12 [1r, 3,3′-(Thiophen-2-ylmethylene)bis(2-methyl-1H-indole)]
IC50 [1]: 21.2 ± 2.01 µM
IC50 [2]: 5.82 ± 0.5 µM
IC50 [3]: 15.7 ± 2.1 µM

COc1cc(C(c2c[nH]c3ccccc23)c2c[nH]c3ccccc23)cc(OC)c1O [1s, 4-(Di(1H-indol-3-yl)methyl)-2,6-dimethoxyphenol]
IC50 [1]: 22.6 ± 0.98 µM
IC50 [2]: 7.01 ± 0.53 µM
IC50 [3]: 7.02 ± 0.32 µM

COc1ccc(C(c2c[nH]c3ccccc23)c2c[nH]c3ccccc23)cc1OC [1t, 3,3′-((3,4-Dimethoxyphenyl)methylene)bis(1H-indole)]
IC50 [1]: 12.2 ± 0.96 µM
IC50 [2]: 8.12 ± 0.87 µM
IC50 [3]: 8.14 ± 1.45 µM

COc1cccc2c1C(=O)c1c(O)c3c(c(O)c1C2=O)C[C@@](O)(C(=O)CO)C[C@@H]3O[C@H]1C[C@H](N)[C@H](O)[C@H](C)O1 [doxorubicin, reference compound]
IC50 [1]: 0.7 ± 0.13 µM
IC50 [2]: 0.6 ± 0.12 µM
IC50 [3]: 0.8 ± 0.12 µM
